Reference: PubChem BioAssay AID504788 (Broad Institute, 2011)
Inconclusive results are not listed. The source made the active and inactive calls.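 Rule for the calls: active = compound lowers the viability signal with a fitted half-maximal concentration within ten times the top dose, every run; inconclusive = runs disagree, poor fit, or flat partial inhibition; inactive = the rest.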

Tested on: not listed separately
Assay: growth inhibition of breast cancer stem-like cells, dose response, cell-based, HMLE_shECad, CellTiter-Glo luminescence, dry powder, set 7 (AID 504788)
Details: HMLE_shECad viability, CellTiter-Glo luminescence, 72 h; at 19.5 µM (top of the series)
Method in brief: (§1)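 System: HMLE_shECad cells, E-cadherin knockdown, EMT-induced breast cancer stem cell model / Input: 2000 cells/well / Buffer or medium: serum-free CSC screening medium, 37 °C, 5% CO2 / Doses: 100 nL compound pinned into each well / Incubation: ≥4 h settling, then 70–74 h compound exposure, 37 °C / Technique: CellTiter-Glo luminescence, reagent diluted 1:3 in PBS, 12 min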

SMILES	activity change, negative = inhibition
O=C(COc1ccc(Cl)cc1Cl)N/N=C/c1ccccc1	3.46% (inactive)
Cc1csc(NC(=O)c2ccc(COc3cccnc3)o2)n1	-5.96% (inactive)
O=C(COc1ccc(Cl)cc1Cl)NC1=NCCS1	-3.83% (inactive)
O=C(c1ccc(COc2ccccc2)o1)n1ccc(-c2ccc[nH]2)n1	7.35% (inactive)
CC(C)c1ccc(/C=C/C(=O)N2CC(F)(F)C2)cc1	-4.76% (inactive)
CCc1ccc(/C=C/C(=O)NC2=NCCS2)cn1	1.08% (inactive)
Cc1cccc(/C=C/C(=O)NC2=NCCS2)c1	6.76% (inactive)
c1c[nH]c(-c2ccn[nH]2)c1	5% (inactive)
O=C(c1ccc(COc2ccccc2)o1)N1CC(F)(F)C1	1.55% (inactive)
O=C(COc1ccc(Cl)cc1Cl)n1ccc(-c2ccc[nH]2)n1	7.33% (inactive)
N#Cc1cccc(/C=C/C(=O)NC2=NCCS2)c1	0.158% (inactive)
N#Cc1ccccc1/C=C/C(=O)NC1=NCCS1	-13.1% (inactive)
O=C(O)COc1ccc(Cl)cc1Cl	-2.16% (inactive)
CC(C)c1ccc(C#CC(=O)NC2=NCCS2)cc1	-4.05% (inactive)
CN(C)C(=N)N=C(N)N	6.34% (inactive)
COc1cc(OC(C)C)ccc1/C=C/C(=O)NC1=NCCS1	-1.34% (inactive)

Tested on: HMLE_shECad viability, CellTiter-Glo luminescence, 72 h
Assay: as above
Details: not given
Method in brief: as §1

SMILES	AC50 [µM]
Cc1csc(NC(=O)c2cccc(COc3cccc(F)c3)c2)n1	0.705
Cc1cccc(OCc2cccc(C(=O)Nc3nc(C)cs3)c2)c1	2.74
Cc1ccnc(NCc2cccc(C(=O)Nc3nc(C)cs3)c2)c1	17.7
COc1cc(C(C)C)ccc1/C=C/C(=O)NC1=NCCS1	30.6
Cc1csc(NC(=O)c2cccc(CNc3ncccc3F)c2)n1	22.9
Cc1csc(NC(=O)c2cccc(COc3ccccc3F)c2)n1	1.93
Cc1cccc(OCc2ccc(C(=O)Nc3nc(C)cs3)o2)n1	18.7
COc1cccc2c1C(=O)c1c(O)c3c(c(O)c1C2=O)C[C@@](O)(C(=O)CO)C[C@@H]3OC1C[C@H](N)[C@H](O)[C@H](C)O1 (stereo not given in full)	0.053
Cc1csc(NC(=O)c2ccc(COc3cccc(OC(F)(F)F)c3)o2)n1	0.895
Cc1cccc(NCc2cccc(C(=O)Nc3nc(C)cs3)c2)n1	21.1
Cc1csc(NC(=O)c2ccc(COc3ncccc3F)o2)n1	22.7
Cc1cccc(NCc2ccc(C(=O)Nc3nc(C)cs3)o2)n1	18
Cc1csc(NC(=O)COc2ccc(Cl)cc2Cl)n1	28.9
O=C(COc1c(Cl)cc(Cl)cc1Cl)N/N=C/c1ccc[nH]1	1.7
Cc1csc(NC(=O)c2ccc(COc3ccncc3)o2)n1	20
O=C(/C=C/c1ccc(-c2ccccc2)nc1)NC1=NCCS1	29
CC(C)c1ccc(/C=C/C(=O)n2ccc(-c3ccc[nH]3)n2)cc1	15.6
Cc1csc(NC(=O)c2cccc(COc3cccc(Cl)c3)c2)n1	1.11
COc1cc([C@@H]2c3cc4c(cc3[C@@H](OC3OC5COC(C)OC5C(O)C3O)[C@H]3COC(=O)[C@H]23)OCO4)cc(OC)c1O (stereo not given in full)	2.95
